# Source: PMC11629119 (Pharmacology Research & Perspectives, 2024)
# Several values for one entry are separate records, joined by “and”; a condition that tells them apart may be missing. Equal values may be shown once. Entries after “also recorded” stand apart in the source; their conditions may differ. Marks after values point to notes of the source that are not given here.
# What was measured:
# 3D HepaRG [1] = assay: Cell viability assay; type: cell-based, human; settings: for higher toxicity of metabolite compared to its solvent (EC50, 3D HepaRG): 2‐MPA vs β‐PGME, 2‐MAA vs EGME; for EC50: Homo sapiens, HepaRG
# Outline: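 HepaRG spheroids formed from 3000 cells/well in U-bottom plates, 7 days pre-exposure. Dosing: half the medium replaced with twofold-concentrated compound; plates gas-permeable sealed. Ranges: glycol ethers 10–1000 mM, acid metabolites 1–25 mM, ethanol 1–600 mM; top solutions neutralised to pH 7.4, filtered. ATP by CellTiter-Glo luminescence at 48 h and 7 days, % of untreated control. EC50 calculated. N = 3–4 biological repeats, triplicates.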
# 2D HepaRG = assay: Cell viability assay; type: cell-based; settings: Homo sapiens
# Outline: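 HepaRG seeded at 2.25 × 10⁵ cells/cm² in 96-well plates 7 days before exposure; plates gas-permeable sealed. Ranges: glycol ethers 10–1000 mM, metabolites 1–25 mM, ethanol 1–600 mM. Highest-concentration solutions neutralised to pH 7.4 with NaOH, filter-sterilised. ATP by CellTiter-Glo luminescence at 48 h and 7 days, as % untreated control. EC50 calculated. N = 3–4 biological repeats, triplicates.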
# [2] = Data derived from Pubchem ref PubChem (nih.gov); cited from earlier work
# [3] = TK model parameter; ref Devanthéry et al. [20]; cited from earlier work
# [4] = TK model parameter; ref Kerns et al. [54]; cited from earlier work
# 3D HepaRG [5] = assay: Albumin ELISA assay in 3D HepaRG supernatant; type: cell-based, human; settings: 3D HepaRG exposed to 16 mM APAP for 48 h; untreated 78.4 ± 22.9 ng/mL
# ALDH2 = assay: Gene expression q‐RT‐PCR in HepaRG, ALDH2; type: cell-based, human; settings: 7‐day exposure
# Outline: (§1)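 HepaRG seeded at 2.25 × 10⁵ cells/cm² in 96-well plates for 7 days. RNA extracted with Qiazol/TRIzol plus glycogen. Reverse transcription with M-MLV and oligo dT. TaqMan probe qPCR program: 95°C 10 min, then 40 cycles of 95°C 15 s and 60°C 1 min.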
# [6] = used for β‐PGME to PG in TK model; ref Gargas et al. [55]; cited from earlier work
# ADH1C = assay: Gene expression q‐RT‐PCR in HepaRG, ADH1C; type: cell-based, human; settings: 7‐day exposure
# Outline: as §1
# human hepatocytes [7] = settings: EGME; cited from earlier work
# CYP2E1 = assay: Gene expression q‐RT‐PCR in HepaRG, CYP2E1; type: cell-based, human; settings: 7‐day exposure
# Outline: as §1
# human hepatocytes [8] = settings: EGME, from reported Km and Vmax applying the scaling factors of this study
# [9] = test system: ADH / ALDH in human liver S9 fraction; assay: Inhibition of 2‐MPA formation in S9 incubations; type: biochemical; settings: 5 mM β‐PGME, S9, NAD+ only, 45 min
# Outline: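 Human liver S9 (2 mg/mL) in 100 mM potassium phosphate pH 7.4, 3 mM MgCl₂. Substrate 5 mM, chosen below ADH saturation; NAD⁺ as sole cofactor. ADH inhibitor at 50 μM or ALDH inhibitor at 10 μM, final. 5 min preincubation; cofactor starts reaction; 45 min, 37°C, 300 rpm. Stopped with ice-cold acetonitrile. Acid metabolite by HPLC-MS/MS. N = 3, duplicates. One-way ANOVA/Dunnett versus control.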
# [10] = plasma binding; measured data derived from literature ref 32; cited from earlier work
# [11] = S9 fraction incubation, Michaelis–Menten kinetics β‐PGME to 2‐MPA; type: in vitro ADME, human; settings: human, human liver S9 fraction, pH 7.4
# Outline: (§2)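 Human liver S9 (2 mg/mL), 100 mM phosphate pH 7.4, 3 mM MgCl₂, substrate 0.1–8 mM; 1 mM NAD⁺ plus 1 mM NADPH start the reaction after 5 min preincubation. 45 min, 37°C; cofactor-free controls; acetonitrile stop. Metabolite by HPLC-MS/MS. Km/Vmax by nonlinear Michaelis–Menten fit; CLint = Vmax/Km. Scaled via physiological factors; well-stirred model (QH 20.7 mL/min/kg, fu,inc by Hallifax–Houston). N = 3, duplicates.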
# [12] = test system: human liver subcellular fraction (S9); assay: as above; type: in vitro ADME
# Outline: as §2
# [13] = cited from earlier work
# [14] = Metabolite formation in the 3D HepaRG liver model; type: in vitro ADME, human; settings: human, 3D HepaRG spheroids
# Outline: (§3)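 HepaRG spheroids (79 per well, 2772 cells each) formed 7 days in ultra-low-attachment micro-arrays. Substrate added as threefold concentrate to 5 mM final; 37°C, 5% CO₂, sealed. Supernatant sampled at 1, 15, 30, 45 min and 1, 6, 24 h, acetonitrile-quenched. Metabolite by HPLC-MS/MS. Formation constant from ln concentration versus time over 60 min; CLint per million cells. fu,inc by Kilford method (1.46 × 10⁶ cells/mL); well-stirred CLh. N = 3.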
# 3D HepaRG [15] = assay: Metabolite formation in the 3D HepaRG liver model; type: in vitro ADME, human; settings: 3D HepaRG, metabolite formation
# Outline: as §3
# [16] = S9 fraction incubation, solvent loss and metabolite formation; type: in vitro ADME, human; settings: human, human liver S9 fraction; for microsomal CLint at 700 μM: pH 7.4, CLint, in vitro, S9, measured, 700 μM β‐PGME; for CLint scaled at 700 μM: pH 7.4, Predicted CL int, in vivo
# Outline: (§4)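 S9 2 mg/mL, 100 mM phosphate pH 7.4, 3 mM MgCl₂, 1 mM NAD⁺/NADPH; substrate 700 μM, 37°C. Aliquots at 1, 12, 23, 34, 45 min quenched with 2 volumes ice-cold acetonitrile; cofactor-free controls. Elimination or formation constant from slope of ln % parent remaining or ln metabolite versus time; CLint = k × volume / S9 protein. Scaled to CLh with well-stirred model. N = 3, duplicates.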
# [17] = test system: human liver subcellular fraction (S9); assay: as above; type: in vitro ADME; settings: for In vitro predicted hepatic organ clearance (CL h), CLmetMPA: measured; for Predicted CL h: well‐stirred liver model
# Outline: as §4
# [18] = β‐PGME → 2‐MPA, S9 2 mg/mL, 45 min
structure (smiles),measurement,setting,value
"COCC(=O)O [2‐MAA, 2‐Methoxyacetic acid, reference compound]","higher toxicity of metabolite compared to its solvent (EC50, 3D HepaRG)",3D HepaRG [1],~50 fold
same,EC50,3D HepaRG [1]; 48 h,11 mM
same,EC50,3D HepaRG [1]; 168 h,9 mM
same,EC50,2D HepaRG; 48 h,31 mM
same,EC50,2D HepaRG; 168 h,16 mM
same,logP,[2],−0.30
"COC(C)C(=O)O (stereo not drawn) [2‐MPA, 2‐Methoxypropionic acid]",Urinary excretion rate of 2‐MPA (KMPA),[3],0.09 h⁻¹
same,"higher toxicity of metabolite compared to its solvent (EC50, 3D HepaRG)",3D HepaRG [1],approximately fourfold; also recorded: approximately four times lower
same,EC50,3D HepaRG [1]; 48 h,46 mM
same,EC50,3D HepaRG [1]; 168 h,26 mM
same,EC50,2D HepaRG; 48 h,81 mM
same,EC50,2D HepaRG; 168 h,34 mM
same,Permeability coefficient (BBB) (PeMPA),[4],100 ×10⁻⁶ cm/s
"CC(=O)Nc1ccc(O)cc1 [APAP, acetaminophen]",albumin secretion (albumin concentration in medium),3D HepaRG [5],1.78 ± 0.68 ng/mL
"COCCO [EGME, 2‐Methoxyethanol]",expression of ALDH2,ALDH2,not induced
same,logP,[2],−0.80
same,Kinetic constant EGME → EG (ethylene glycol) (CLmetPG),[6],5 mL/min/kg
same,expression of ADH1C,ADH1C,not induced
same,V max,human hepatocytes [7],61.3 nmol/h/10^6 cells
same,expression of CYP2E1,CYP2E1,not induced
same,calculated in vitro CLint,human hepatocytes [8],0.62 µL/min/mg
"c1ccc(-c2ccc3nc(-c4ccccc4)cn3c2)cc1 [GA11, 2,6‐diphenylimidazo[1,2‐a]pyridine]",2‐MPA formation compared to control incubations,[9]; 10 μM GA11 (ALDH inhibitor),significantly reduced
"COCC(C)O (stereo not drawn) [PGME, 1‐Methoxypropan‐2‐ol]","fu,b",[10],0.540 ^c 0.540 ^c
same,EC50,3D HepaRG [1]; 168 h,96 mM
same,expression of ALDH2,ALDH2,not induced
same,logP,[2],−0.49 −0.49
same,expression of ADH1C,ADH1C,not induced
same,expression of CYP2E1,CYP2E1,not induced
CCO [ethanol],expression of ALDH2,ALDH2,not induced
same,expression of ADH1C,ADH1C,not induced
same,expression of CYP2E1,CYP2E1,not induced
"Cc1cn[nH]c1 [fomepizole, 4‐methyl pyrazole]",2‐MPA formation compared to control incubations,[9]; 50 μM fomepizole (ADH inhibitor),significantly reduced
"COC(C)CO (stereo not drawn) [β‐PGME, 2‐Methoxypropan‐1‐ol]","fu,b",[10],0.540 ^c 0.540 ^c
same,EC50,3D HepaRG [1]; 168 h,86 mM
same,logP,[2],−0.49 −0.49
same,CLint scaled,[11],0.6 ± 0.09 mL/min/kg
same,microsomal CLint,[11],0.19 ± 0.03 µL/min/mg
same,Predicted CL h,"[12]; S9, calculated (Vmax/Km), well‐stirred liver model",0.36 ± 0.05 mL/min/kg
same,"In vitro predicted hepatic organ clearance (CL h), CLmetMPA","[12]; S9, metabolite formation, calculated (V max/K m)",0.36 mL/min/kg
same,K m,[12]; [18],5.572 ± 2.171 mM
same,V max,[12]; [18],1.04 ± 0.28 nmol/min/mg
same,excretion of conjugated β‐PGME,[13],3%
same,β‐PGME excreted as 2‐MPA,[13]; published rat studies,more than 60%
same,CLint scaled at 5 mM,[14],28.2 ± 2.5 mL/min/kg
same,hepatocyte CLint at 5 mM,[14],9.34 ± 0.83 µL/min/1e6 cells
same,microsomal CLint at 5 mM,[14],9.62 ± 0.85 µL/min/mg
same,"In vitro predicted hepatic organ clearance (CL h), CLmetMPA",3D HepaRG [15]; measured,9.07 mL/min/kg
same,Predicted CL h,3D HepaRG [15]; well‐stirred liver model,9.07 ± 0.44 mL/min/kg
same,microsomal CLint at 700 μM,[16]; metabolite formation,40.9 ± 5.19 µL/min/mg
same,microsomal CLint at 700 μM,[16]; solvent loss,3.8 ± 2.14 µL/min/mg
same,CLint scaled at 700 μM,"[16]; S9, metabolite formation",127 ± 16.1 mL/min/kg
same,CLint scaled at 700 μM,"[16]; S9, solvent loss",11.8 ± 6.67 mL/min/kg
same,"In vitro predicted hepatic organ clearance (CL h), CLmetMPA","[17]; S9, metabolite formation",16.4 mL/min/kg
same,Predicted CL h,"[17]; S9, metabolite formation",16.4 ± 0.47 mL/min/kg
same,"In vitro predicted hepatic organ clearance (CL h), CLmetMPA","[17]; S9, solvent loss",5 mL/min/kg
same,Predicted CL h,"[17]; S9, solvent loss",5.00 ± 2.52 mL/min/kg and 5.03 ± 2.52 mL/min/kg
same,clearance ranking based on in vitro predicted CLh values,"[17]; overall generated CLh values (S9 and 3D HepaRG), reported clearance rankings",low to medium clearance compound
